As a reminder, the EC50 is the concentration needed to bring the measured effect to its halfway point. Broadly, the solubility is the concentration that dissolves in the medium under given conditions. The low end stands for a poorly soluble substance, the high end for a readily soluble substance.

Data set [1] concerns the target KiSS-1 receptor (Homo sapiens, UniProt Q969F8). Briefly: Agonist activity at human KISS1R expressed in CHO cells assessed as increase in calcium mobilization measured at 2 secs interval for 2 mins by fluo-4 NW dye based FLIPR assay. The format is functional, cell-based. In short, it runs like this:
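Ligand-induced Ca2+ rise in CHO cells expressing human KISS1R, read on a fluorometric imaging plate reader (FLIPR); agonist potency reported as EC50 (nM).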
A general note: A change in cytosolic calcium serves as a functional read-out for many receptors and channels.

Data set [2] is described as follows: Retention time of the compound by reverse-phase HPLC method. Format: physicochemical. Put shortly: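 RP-HPLC on C18 monolith column. Linear gradient of 0.1% TFA water / 0.1% TFA acetonitrile, A/B 95/5 to 35/65 over 10 min, 3.0 mL/min.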
Data set [3] can be described thus: Stability in Sprague-Dawley rat serum assessed as parent compound remaining at 10 ug/ml measured after 15 mins by LC-MS/MS analysis. Format: ADME, cell-free. To be noted: read-out: Stability. Put shortly: (§1)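 10 µL of 10 μg/mL aqueous peptide stock added to 990 μL pre-warmed SD rat serum (final 0.1 μg/mL), 37 °C. Aliquots taken at 0, 5, 15, 30, 60, 120 min. Quenched with formic acid/methanol and acetonitrile, centrifuged, internal standard added, quantified by LC/MS/MS. Result is percent remaining; n = 2.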

Data set [4] in a line: Stability in Sprague-Dawley rat serum assessed as parent compound remaining at 10 ug/ml measured after 5 mins by LC-MS/MS analysis. Format: ADME, cell-free. To be noted: read-out: Stability. In short, it runs like this: as §1
Data set [5] is described as follows: Stability in Sprague-Dawley rat serum assessed as parent compound remaining at 10 ug/ml measured after 30 mins by LC-MS/MS analysis. Format: ADME, cell-free. To be noted: read-out: Stability. Put shortly:
as §1

The nature of data set [6]: Stability in Sprague-Dawley rat serum assessed as parent compound remaining at 10 ug/ml measured immediately by LC-MS/MS analysis. Format: ADME, cell-free. To be noted: read-out: Stability. Put shortly: as §1
Data set [7] is described as follows: Stability in Sprague-Dawley rat serum assessed as parent compound remaining at 10 ug/ml measured after 120 mins by LC-MS/MS analysis. The format is ADME, cell-free. To be noted: read-out: Stability. In short, it runs like this: as §1
Data set [8] deals with KiSS-1 receptor (Rattus norvegicus, UniProt Q924U1). In words: Agonist activity at rat KISS1R.
A short description of data set [9]: Stability in Sprague-Dawley rat serum assessed as parent compound remaining at 10 ug/ml measured after 60 mins by LC-MS/MS analysis. The format is ADME, cell-free. To be noted: read-out: Stability. In short, it runs like this: as §1
The nature of data set [10]: Solubility of the compound in water. The format is physicochemical.
Data set [11] is described as follows: Solubility of the compound in saline. The format is physicochemical.

The structures appear in SMILES notation. Square brackets hold non-standard residues; d marks the D form. Peptide text beside a SMILES is read from it. * marks the point of attachment. Propanoyl(3-indol-3-yl) = O=C(CCc1c[nH]c2ccccc12)*; Propanoyl(3-(4-pyridyl)) = O=C(CCc1ccncc1)*; Arg(Me) = CNC(=N)NCCC[C@H](N)C(=O)O; Hydrocinnamoyl = O=C(CCc1ccccc1)*; d4Pal = N[C@H](Cc1ccncc1)C(=O)O; Hexanoyl = CCCCCC(=O)*; Bz = O=C(c1ccccc1)*; azaGly = NNC(=O)O

Chain of KiSS-1 receptor (Homo sapiens, UniProt Q969F8) (Q969F8 whole entry): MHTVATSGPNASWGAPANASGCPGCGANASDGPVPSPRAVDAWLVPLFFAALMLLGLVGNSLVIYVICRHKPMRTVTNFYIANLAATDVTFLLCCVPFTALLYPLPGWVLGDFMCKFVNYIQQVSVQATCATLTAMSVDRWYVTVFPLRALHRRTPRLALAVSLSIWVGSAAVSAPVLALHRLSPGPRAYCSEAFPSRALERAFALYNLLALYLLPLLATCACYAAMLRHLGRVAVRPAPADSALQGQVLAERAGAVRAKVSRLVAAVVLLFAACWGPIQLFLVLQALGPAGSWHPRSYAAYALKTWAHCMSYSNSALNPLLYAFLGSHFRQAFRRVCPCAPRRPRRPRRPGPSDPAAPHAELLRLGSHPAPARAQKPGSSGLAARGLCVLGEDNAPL
Chain of KiSS-1 receptor (Rattus norvegicus, UniProt Q924U1) (Q924U1 whole entry): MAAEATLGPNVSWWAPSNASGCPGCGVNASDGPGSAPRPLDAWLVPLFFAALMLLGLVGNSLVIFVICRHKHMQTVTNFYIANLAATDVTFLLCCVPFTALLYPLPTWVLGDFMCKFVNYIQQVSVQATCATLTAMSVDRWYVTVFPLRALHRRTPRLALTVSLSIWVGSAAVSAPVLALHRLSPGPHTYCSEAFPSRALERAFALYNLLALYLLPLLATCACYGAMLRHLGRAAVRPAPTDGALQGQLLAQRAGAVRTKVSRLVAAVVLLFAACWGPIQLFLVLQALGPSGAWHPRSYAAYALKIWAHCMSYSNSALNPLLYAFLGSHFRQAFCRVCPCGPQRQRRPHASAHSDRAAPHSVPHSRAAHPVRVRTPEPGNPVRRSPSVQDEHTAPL

With `CNC(=N)NCCC[C@H](NC(=O)[C@H](CC(C)C)NC(=O)NNC(=O)[C@H](Cc1ccccc1)NC(=O)Cc1ccccc1)C(=O)N[C@@H](Cc1c[nH]c2ccccc12)C(N)=O`, in data set [1], the 50% effective concentration (EC50) is 0.27 nM. In data set [2], the Retention_time was determined as 6.49 min.
The like results for `CNC(=N)NCCC[C@H](NC(=O)[C@H](CC(C)C)NC(=O)NNC(=O)[C@H](Cc1ccccc1)NC(=O)CCc1c[nH]c2ccccc12)C(=O)N[C@@H](Cc1c[nH]c2ccccc12)C(N)=O` were, in that order, 0.022 nM and 6.67 min.
The like results for `CNC(=N)NCCC[C@H](NC(=O)[C@H](CC(C)C)NC(=O)NNC(=O)[C@H](Cc1ccccc1)NC(=O)c1ccc[nH]1)C(=O)N[C@@H](Cc1c[nH]c2ccccc12)C(N)=O` were, in that order, 0.23 nM and 5.91 min.
The like results for `CNC(=N)NCCC[C@H](NC(=O)[C@H](CC(C)C)NC(=O)NNC(=O)[C@H](Cc1ccccc1)NC(=O)[C@H](CO)NC(=O)[C@H](CC(N)=O)NC(=O)CCc1ccccc1)C(=O)N[C@@H](Cc1ccccc1)C(N)=O` (Hydrocinnamoyl-NSF[azaGly]L[Arg(Me)]F-NH2) were, in that order, 0.17 nM and 5.9 min.
Consider `CNC(=N)NCCC[C@H](NC(=O)[C@H](CC(C)C)NC(=O)NNC(=O)[C@H](Cc1ccccc1)NC(=O)c1ccccc1)C(=O)N[C@@H](Cc1ccccc1)C(N)=O` (Bz-F[azaGly]L[Arg(Me)]F-NH2), for which the 50% effective concentration (EC50) in data set [1] worked out at 0.6 nM. This compound also returned a Retention_time in [2] of 6.21 min.
Take `CNC(=N)NCCC[C@H](NC(=O)[C@H](CC(C)C)NC(=O)NNC(=O)[C@H](Cc1ccccc1)NC(=O)c1cccnc1)C(=O)N[C@@H](Cc1c[nH]c2ccccc12)C(N)=O`: in [1], the EC50 was found to be 0.16 nM. For the same compound, the Retention_time in data set [2] came out at 4.69 min.
With `CNC(=N)NCCC[C@H](NC(=O)[C@H](CC(C)C)NC(=O)NNC(=O)[C@H](Cc1ccccc1)NC(=O)[C@H](CO)NC(=O)[C@H](CC(N)=O)NC(=O)[C@@H](Cc1ccncc1)NC(=O)[C@H](N)Cc1ccc(O)cc1)C(=O)N[C@@H](Cc1ccccc1)C(N)=O` [KISS1-305] (H-[dY][d4Pal]NSF[azaGly]L[Arg(Me)]F-NH2), the remaining at 0.25 h, 10 ug/ml in [3] was 97%. Further, in [4], the remaining at 5 min, 10 ug/ml came out at 98%. Besides, in data set [5], the remaining at 0.5 h, 10 ug/ml was found to be 95%. Further, the remaining at 0 min, 10 ug/ml in data set [6] is 100%. Besides, the EC50 in [1] amounted to 0.27 nM; in data set [8], 0.17 nM. In [7], the remaining at 2 h, 10 ug/ml was 70%. Also, in data set [9], the remaining at 1 h, 10 ug/ml is 89%.
With `CNC(=N)NCCC[C@H](NC(=O)[C@H](CC(C)C)NC(=O)NNC(=O)[C@H](Cc1ccccc1)NC(=O)c1c[nH]cn1)C(=O)N[C@@H](Cc1c[nH]c2ccccc12)C(N)=O`, the EC50 in [1] amounted to 0.24 nM. For the same compound, the Retention_time in data set [2] is listed as 4.47 min.
`CNC(=N)NCCC[C@H](NC(=O)[C@H](CC(C)C)NC(=O)NNC(=O)[C@H](Cc1ccccc1)NC(=O)CCc1c[nH]c2ccccc12)C(=O)N[C@@H](Cc1ccccc1)C(N)=O` ({Propanoyl(3-indol-3-yl)}-F[azaGly]L[Arg(Me)]F-NH2): in data set [1], the EC50 was determined as 0.62 nM. For the same compound, the Retention_time in data set [2] came out at 6.58 min.
The like results for `CNC(=N)NCCC[C@H](NC(=O)[C@H](CC(C)C)NC(=O)NNC(=O)[C@H](Cc1ccccc1)NC(=O)[C@H](CO)NC(=O)[C@H](CC(N)=O)NC(=O)CCc1c[nH]c2ccccc12)C(=O)N[C@@H](Cc1ccccc1)C(N)=O` ({Propanoyl(3-indol-3-yl)}-NSF[azaGly]L[Arg(Me)]F-NH2) were, in that order, 0.13 nM and 5.95 min.
`CNC(=N)NCCC[C@H](NC(=O)[C@H](CC(C)C)NC(=O)NNC(=O)[C@H](Cc1ccccc1)NC(=O)c1ccccc1)C(=O)N[C@@H](Cc1c[nH]c2ccccc12)C(N)=O`: the solubility in [10] is less than 10 mg/mL; in data set [11] it was less than 0.1 mg/mL. Further, the remaining at 0.25 h, 10 ug/ml in [3] came to 97%. Also, the remaining at 5 min, 10 ug/ml in [4] worked out at 98%. Moreover, in data set [5], the remaining at 0.5 h, 10 ug/ml was 99%. Moreover, the remaining at 0 min, 10 ug/ml in data set [6] was determined as 100%. The half-maximal effective concentration (EC50) in data set [1] came out at 0.024 nM. Besides, the remaining at 2 h, 10 ug/ml in [7] was 91%. The same compound yielded a Retention_time in [2] of 6.29 min. Moreover, the remaining at 1 h, 10 ug/ml in data set [9] was 95%.
For the compound `CNC(=N)NCCC[C@H](NC(=O)[C@H](CC(C)C)NC(=O)NNC(=O)[C@H](Cc1ccccc1)NC(=O)[C@H](CO)NC(=O)CCc1c[nH]c2ccccc12)C(=O)N[C@@H](Cc1ccccc1)C(N)=O` ({Propanoyl(3-indol-3-yl)}-SF[azaGly]L[Arg(Me)]F-NH2), the EC50 in data set [1] amounted to 8.2 nM. In data set [2], this compound returned a Retention_time of 6.17 min.
The like results for `CCC(=O)N[C@@H](Cc1ccccc1)C(=O)NNC(=O)N[C@@H](CC(C)C)C(=O)N[C@@H](CCCNC(=N)NC)C(=O)N[C@@H](Cc1c[nH]c2ccccc12)C(N)=O` were, in that order, 0.13 nM and 5.52 min.
The like results for `CNC(=N)NCCC[C@H](NC(=O)[C@H](CC(C)C)NC(=O)NNC(=O)[C@H](Cc1ccccc1)NC(=O)C1CCCCC1)C(=O)N[C@@H](Cc1c[nH]c2ccccc12)C(N)=O` were, in that order, 0.12 nM and 6.7 min.
The like results for `CNC(=N)NCCC[C@H](NC(=O)[C@H](CC(C)C)NC(=O)NNC(=O)[C@@H](N)Cc1ccccc1)C(=O)N[C@@H](Cc1ccccc1)C(N)=O` (H-F[azaGly]L[Arg(Me)]F-NH2) were, in that order, 130 nM and 4.29 min.
Regarding `CNC(=N)NCCC[C@H](NC(=O)[C@H](CC(C)C)NC(=O)NNC(=O)[C@H](Cc1ccccc1)NC(=O)[C@H](CO)NC(=O)[C@H](CC(N)=O)NC(=O)CCc1ccncc1)C(=O)N[C@@H](Cc1ccccc1)C(N)=O` ({Propanoyl(3-(4-pyridyl))}-NSF[azaGly]L[Arg(Me)]F-NH2), the EC50 in [1] came out at 1.5 nM. The same compound gave a Retention_time in [2] of 4.51 min.
The like results for `CNC(=N)NCCC[C@H](NC(=O)[C@H](CC(C)C)NC(=O)NNC(=O)[C@H](Cc1ccccc1)NC(=O)C1CC1)C(=O)N[C@@H](Cc1c[nH]c2ccccc12)C(N)=O` were, in that order, 0.028 nM and 5.7 min.
Take `CNC(=N)NCCC[C@H](NC(=O)[C@H](CC(C)C)NC(=O)NNC(=O)[C@H](Cc1ccccc1)NC(=O)C(C)C)C(=O)N[C@@H](Cc1c[nH]c2ccccc12)C(N)=O`: in data set [1], the EC50 is 0.058 nM. In [2], this compound gave a Retention_time of 5.88 min.
The like results for `CNC(=N)NCCC[C@H](NC(=O)[C@H](CC(C)C)NC(=O)NNC(=O)[C@H](Cc1ccccc1)NC(=O)c1ccoc1)C(=O)N[C@@H](Cc1c[nH]c2ccccc12)C(N)=O` were, in that order, 0.11 nM and 5.88 min.
The like results for `CNC(=N)NCCC[C@H](NC(=O)[C@H](CC(C)C)NC(=O)NNC(=O)[C@H](Cc1ccccc1)NC(=O)[C@H](CO)NC(=O)[C@H](CC(N)=O)NC(=O)[C@H](Cc1c[nH]c2ccccc12)NC(C)=O)C(=O)N[C@@H](Cc1ccccc1)C(N)=O` (Ac-WNSF[azaGly]L[Arg(Me)]F-NH2) were, in that order, 2.1 nM and 5.76 min.
The like results for `CNC(=N)NCCC[C@H](NC(=O)[C@H](CC(C)C)NC(=O)NNC(=O)[C@H](Cc1ccccc1)NC(C)=O)C(=O)N[C@@H](Cc1ccccc1)C(N)=O` (Ac-F[azaGly]L[Arg(Me)]F-NH2) were, in that order, 0.33 nM and 5.02 min.
With `CNC(=N)NCCC[C@H](NC(=O)[C@H](CC(C)C)NC(=O)NNC(=O)[C@H](Cc1ccccc1)NC(=O)[C@H](CO)NC(=O)[C@H](CC(N)=O)NC(=O)[C@H](Cc1c[nH]c2ccccc12)NC(=O)[C@H](N)Cc1ccc(O)cc1)C(=O)N[C@@H](Cc1ccccc1)C(N)=O` (H-[dY]WNSF[azaGly]L[Arg(Me)]F-NH2), in data set [1], the EC50 came to 0.057 nM. This compound also gave a Retention_time in data set [2] of 5.54 min.
The like results for `CNC(=N)NCCC[C@H](NC(=O)[C@H](CC(C)C)NC(=O)NNC(=O)[C@H](Cc1ccccc1)NC(=O)[C@H](CO)NC(=O)[C@H](CC(N)=O)NC(=O)[C@@H](N)Cc1c[nH]c2ccccc12)C(=O)N[C@@H](Cc1ccccc1)C(N)=O` (H-WNSF[azaGly]L[Arg(Me)]F-NH2) were, in that order, 7.7 nM and 5.03 min.
As for `CCCCCC(=O)N[C@@H](Cc1ccccc1)C(=O)NNC(=O)N[C@@H](CC(C)C)C(=O)N[C@@H](CCCNC(=N)NC)C(=O)N[C@@H](Cc1ccccc1)C(N)=O` (Hexanoyl-F[azaGly]L[Arg(Me)]F-NH2), the EC50 in data set [1] was found to be 1.4 nM. For the same compound, the Retention_time in data set [2] amounted to 6.66 min.
`CNC(=N)NCCC[C@H](NC(=O)[C@H](CC(C)C)NC(=O)NNC(=O)[C@H](Cc1ccccc1)NC(=O)c1ccccn1)C(=O)N[C@@H](Cc1c[nH]c2ccccc12)C(N)=O`: in data set [1], the EC50 amounted to 0.037 nM. In [2], this compound registered a Retention_time of 6.02 min.

Source of the values: ChEMBL document CHEMBL4330106, “A new class of pentapeptide KISS1 receptor agonists with hypothalamic-pituitary-gonadal axis activation” (Bioorg Med Chem Lett, 2019).
